In ChEMBL document CHEMBL5380801, “Development of Substituted Phenyl Dihydrouracil as the Novel Achiral Cereblon Ligands for Targeted Protein Degradation” (J Med Chem, 2023):
Active and inactive are the calls of the source. The calls are words filed in the database; no cut-off is given here.

How the values were obtained:
[1] = Stability in human liver microsomes assessed as parent compound remaining measured after 0.5 hrs in presence of NADPH by LC-MS/MS analysis; assay type: ADME, Microsome; conditions: read-out: Stability
Summary of the method: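 Human liver microsome incubation; percent parent remaining reported after 0.5 h.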

[2] = Stability in human plasma assessed as parent compound remaining measured after 4 hrs in presence of NADPH by LC-MS/MS analysis; assay type: ADME, cell-free; conditions: read-out: Stability
Summary of the method: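 Human plasma incubation; percent parent remaining reported after 4.0 h.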

[3] = Stability of the compound in bicine buffer at pH 8.8 assessed as parent compound remaining at 100 uM measured after 24 hrs by HPLC analysis; assay type: physicochemical; conditions: read-out: Stability
Summary of the method: (§1)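 Incubated in buffer at the stated pH at 37 °C; percent parent remaining after 24 h. Ring-opening hydrolysis of the glutarimide or dihydrouracil monitored.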

[4] = target: Protein cereblon/Zinc finger protein Aiolos (Homo sapiens) (UniProt Q96SW2+Q9UKT9); assay: Protac activity at CRBN/IKZF3 in human MV4-11 cells assessed as induction of IKZF3 degradation at 1 to 10 uM measured after 24 hrs by Western blot analysis; assay type: cell-based; conditions: dose 1-10 µM
Protein cereblon/Zinc finger protein Aiolos (Homo sapiens), sequence (Q96SW2 whole entry, looked up): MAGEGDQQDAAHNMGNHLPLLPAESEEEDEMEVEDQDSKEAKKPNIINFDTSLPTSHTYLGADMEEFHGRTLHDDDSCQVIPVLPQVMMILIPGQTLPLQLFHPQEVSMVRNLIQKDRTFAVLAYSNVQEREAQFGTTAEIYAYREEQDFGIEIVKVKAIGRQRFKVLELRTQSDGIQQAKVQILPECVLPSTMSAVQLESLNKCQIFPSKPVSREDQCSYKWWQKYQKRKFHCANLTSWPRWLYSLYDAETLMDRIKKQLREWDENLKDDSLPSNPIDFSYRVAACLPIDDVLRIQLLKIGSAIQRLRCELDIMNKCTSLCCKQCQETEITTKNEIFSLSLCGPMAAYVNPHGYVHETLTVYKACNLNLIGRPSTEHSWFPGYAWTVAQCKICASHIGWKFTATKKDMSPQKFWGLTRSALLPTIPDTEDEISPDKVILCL
Protein cereblon/Zinc finger protein Aiolos (Homo sapiens), sequence (Q9UKT9 whole entry, looked up): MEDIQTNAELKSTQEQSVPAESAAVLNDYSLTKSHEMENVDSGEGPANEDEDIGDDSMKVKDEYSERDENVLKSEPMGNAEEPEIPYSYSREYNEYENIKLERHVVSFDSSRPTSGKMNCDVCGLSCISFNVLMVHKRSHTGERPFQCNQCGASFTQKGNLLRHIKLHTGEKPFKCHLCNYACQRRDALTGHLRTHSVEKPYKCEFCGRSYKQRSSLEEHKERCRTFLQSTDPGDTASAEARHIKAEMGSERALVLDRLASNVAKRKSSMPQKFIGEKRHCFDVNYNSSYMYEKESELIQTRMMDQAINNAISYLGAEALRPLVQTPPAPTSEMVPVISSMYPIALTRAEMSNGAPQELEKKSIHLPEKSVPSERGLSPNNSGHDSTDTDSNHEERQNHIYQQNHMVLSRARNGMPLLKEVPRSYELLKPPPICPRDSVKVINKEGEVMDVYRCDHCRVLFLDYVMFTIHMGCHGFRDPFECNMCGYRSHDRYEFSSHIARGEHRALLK

[5] = target: Cereblon/Ikaros (Homo sapiens) (UniProt Q96SW2+Q13422); assay: Protac activity at CRBN/IKZF1 in human MV4-11 cells assessed as induction of IKZF1 degradation at 1 to 10 uM measured after 24 hrs by Western blot analysis; assay type: cell-based; conditions: dose 1-10 µM
[6] = target: Protein cereblon/Eukaryotic peptide chain release factor GTP-binding subunit ERF3A (Homo sapiens) (UniProt Q96SW2+P15170); assay: Protac activity at CRBN/GSPT1 in human MV4-11 cells assessed as induction of GSPT1 degradation at 1 to 10 uM measured after 24 hrs by Western blot analysis; assay type: cell-based; conditions: dose 1-10 µM
Protein cereblon/Eukaryotic peptide chain release factor GTP-binding subunit ERF3A (Homo sapiens), sequence (P15170 whole entry, looked up): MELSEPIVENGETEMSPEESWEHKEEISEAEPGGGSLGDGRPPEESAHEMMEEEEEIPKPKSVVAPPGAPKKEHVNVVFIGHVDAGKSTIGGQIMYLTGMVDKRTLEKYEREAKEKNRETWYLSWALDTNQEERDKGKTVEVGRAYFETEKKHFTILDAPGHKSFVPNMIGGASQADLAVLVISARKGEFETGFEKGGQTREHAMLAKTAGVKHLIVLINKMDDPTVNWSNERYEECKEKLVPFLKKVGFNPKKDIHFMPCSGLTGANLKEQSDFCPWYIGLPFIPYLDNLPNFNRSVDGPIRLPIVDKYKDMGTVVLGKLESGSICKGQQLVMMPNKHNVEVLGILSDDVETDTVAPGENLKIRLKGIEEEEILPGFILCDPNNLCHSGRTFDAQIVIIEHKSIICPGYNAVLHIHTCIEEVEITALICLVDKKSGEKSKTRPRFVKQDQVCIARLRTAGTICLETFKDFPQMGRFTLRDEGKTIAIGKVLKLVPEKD
Protein cereblon/Eukaryotic peptide chain release factor GTP-binding subunit ERF3A (Homo sapiens), sequence (Q96SW2 whole entry, looked up): as the sequence (Q96SW2 whole entry, looked up) above

[7] = Stability of the compound in potassium phosphate buffer at pH 7.4 assessed as parent compound remaining at 100 uM measured after 24 hrs by HPLC analysis; assay type: physicochemical; conditions: read-out: Stability; summary of the method: as §1
[8] = Stability of the compound in HCl solution at pH 1.0 assessed as parent compound remaining at 100 uM measured after 24 hrs by HPLC analysis; assay type: physicochemical; conditions: read-out: Stability; summary of the method: as §1
[9] = Stability of the compound in bicine buffer at pH 8.8 assessed as parent compound remaining at 100 uM measured after 2 hrs by HPLC analysis; assay type: physicochemical; conditions: read-out: Stability
Summary of the method: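 Incubated in pH 8.8 buffer; percent parent remaining reported after 2 h.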

[10] = test system: MV4-11; assay: Induction of apoptosis in human MV4-11 cells assessed as late apoptotic cells at 1 uM measured after 48 hrs by Annexin V-FITC staining based flow cytometry (reference value: 0.42%); assay type: functional
[11] = test system: MV4-11; assay: Induction of apoptosis in human MV4-11 cells assessed as caspase 3 cleavage at 0.01 to 10 nM; assay type: functional, cell-based; conditions: MV4-11, dose upper 10.0 µM, in the assay text read “0.01 to 10 uM” for “0.01 to 10 nM”
Summary of the method: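 MV4;11 cells treated with the indicated concentrations for 24 h, or for the indicated times. […] Blocked in 5% BSA/TBST; anti-caspase 3 and anti-β-actin overnight in the cold, HRP secondary 1 h at room temperature; ECL detection of full-length and cleaved caspase 3.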

[12] = test system: MV4-11; assay: Induction of apoptosis in human MV4-11 cells assessed as early apoptotic cells at 0.01 uM measured after 48 hrs by Annexin V-FITC staining based flow cytometry (reference value: 0%); assay type: functional
[13] = test system: MV4-11; assay: Induction of apoptosis in human MV4-11 cells assessed as necrotic cells at 10 uM measured after 48 hrs by Annexin V-FITC staining based flow cytometry (reference value: 0.86%); assay type: functional
[14] = test system: MV4-11; assay: Induction of apoptosis in human MV4-11 cells assessed as early apoptotic cells at 10 uM measured after 48 hrs by Annexin V-FITC staining based flow cytometry (reference value: 0%); assay type: functional
[15] = test system: MV4-11; assay: Induction of cell cycle arrest in human MV4-11 cells assessed as decrease in accumulation of cells at S phase at 0.01 to 10 uM incubated for 48 hrs by PI staining based flow cytometry analysis; assay type: functional; conditions: dose 0.01-10 µM
Summary of the method: (§2)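 Cell-cycle distribution determined by flow cytometry (Attune) in MV4;11 cells seeded in 6-well plates and treated with the indicated concentrations for 48 h.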

[16] = test system: MV4-11; assay: Induction of apoptosis in human MV4-11 cells assessed as early apoptotic cells at 1 uM measured after 48 hrs by Annexin V-FITC staining based flow cytometry (reference value: 0%); assay type: functional
[17] = test system: MV4-11; assay: Induction of apoptosis in human MV4-11 cells assessed as necrotic cells at 0.01 uM measured after 48 hrs by Annexin V-FITC staining based flow cytometry (reference value: 0.86%); assay type: functional
[18] = test system: MV4-11; assay: Induction of apoptosis in human MV4-11 cells assessed as necrotic cells at 1 uM measured after 48 hrs by Annexin V-FITC staining based flow cytometry (reference value: 0.86%); assay type: functional
[19] = test system: MV4-11; assay: Induction of apoptosis in human MV4-11 cells assessed as late apoptotic cells at 0.1 uM measured after 48 hrs by Annexin V-FITC staining based flow cytometry (reference value: 0.42%); assay type: functional
[20] = test system: MV4-11; assay: Induction of apoptosis in human MV4-11 cells assessed as viable cells at 0.01 uM measured after 48 hrs by Annexin V-FITC staining based flow cytometry (reference value: 98.7%); assay type: functional; conditions: read-out: Activity
[21] = test system: MV4-11; assay: Induction of apoptosis in human MV4-11 cells assessed as viable cells at 0.1 uM measured after 48 hrs by Annexin V-FITC staining based flow cytometry (reference value: 98.7%); assay type: functional; conditions: read-out: Activity
[22] = test system: MV4-11; assay: Antiproliferative activity at human MV4-11 cells assessed as reduction in cell viability measured after 72 hrs by Alamar blue dye based analysis; assay type: functional; conditions: MV4-11, 72 h
Summary of the method: (§3)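 MV4;11 cells (RPMI1640, 10% FBS, 1% Pen/Strep, 37 °C, 5% CO2, used within 20 passages) seeded at 5000–10000 cells/well, then given DMSO or compound at the indicated doses for 72 h. AlamarBlue then added; fluorescence read at ex 530–560 nm, em 590 nm. Signal normalized to DMSO-treated cells; IC50 calculated.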

[23] = test system: MV4-11; assay: Induction of apoptosis in human MV4-11 cells assessed as early apoptotic cells at 0.1 uM measured after 48 hrs by Annexin V-FITC staining based flow cytometry (reference value: 0%); assay type: functional
[24] = test system: MV4-11; assay: Induction of apoptosis in human MV4-11 cells assessed as late apoptotic cells at 10 uM measured after 48 hrs by Annexin V-FITC staining based flow cytometry (reference value: 0.42%); assay type: functional
[25] = test system: MV4-11; assay: Induction of cell cycle arrest in human MV4-11 cells assessed as accumulation of cells at G1 phase at 0.01 to 10 uM incubated for 48 hrs by PI staining based flow cytometry analysis; assay type: functional; conditions: dose 0.01-10 µM; summary of the method: as §2
[26] = test system: MV4-11; assay: Induction of apoptosis in human MV4-11 cells assessed as necrotic cells at 0.1 uM measured after 48 hrs by Annexin V-FITC staining based flow cytometry (reference value: 0.86%); assay type: functional
[27] = test system: MV4-11; assay: Induction of apoptosis in human MV4-11 cells assessed as viable cells at 10 uM measured after 48 hrs by Annexin V-FITC staining based flow cytometry (reference value: 98.7%); assay type: functional; conditions: read-out: Activity
[28] = test system: MV4-11; assay: Induction of apoptosis in human MV4-11 cells assessed as viable cells at 1 uM measured after 48 hrs by Annexin V-FITC staining based flow cytometry (reference value: 98.7%); assay type: functional; conditions: read-out: Activity
[29] = test system: MV4-11; assay: Induction of apoptosis in human MV4-11 cells assessed as late apoptotic cells at 0.01 uM measured after 48 hrs by Annexin V-FITC staining based flow cytometry (reference value: 0.42%); assay type: functional
[30] = target: Protein cereblon/DNA damage-binding protein 1 (Homo sapiens, UniProt Q96SW2); assay: Binding affinity to recombinant human CRBN/DDB1 assessed as dissociation constant incubated for 20 mins by fluorescence polarization assay; assay type: protein assay
Protein cereblon/DNA damage-binding protein 1, sequence (Q96SW2 whole entry): as the sequence (Q96SW2 whole entry, looked up) above
Protein cereblon/DNA damage-binding protein 1, sequence (Q16531 whole entry, further chain): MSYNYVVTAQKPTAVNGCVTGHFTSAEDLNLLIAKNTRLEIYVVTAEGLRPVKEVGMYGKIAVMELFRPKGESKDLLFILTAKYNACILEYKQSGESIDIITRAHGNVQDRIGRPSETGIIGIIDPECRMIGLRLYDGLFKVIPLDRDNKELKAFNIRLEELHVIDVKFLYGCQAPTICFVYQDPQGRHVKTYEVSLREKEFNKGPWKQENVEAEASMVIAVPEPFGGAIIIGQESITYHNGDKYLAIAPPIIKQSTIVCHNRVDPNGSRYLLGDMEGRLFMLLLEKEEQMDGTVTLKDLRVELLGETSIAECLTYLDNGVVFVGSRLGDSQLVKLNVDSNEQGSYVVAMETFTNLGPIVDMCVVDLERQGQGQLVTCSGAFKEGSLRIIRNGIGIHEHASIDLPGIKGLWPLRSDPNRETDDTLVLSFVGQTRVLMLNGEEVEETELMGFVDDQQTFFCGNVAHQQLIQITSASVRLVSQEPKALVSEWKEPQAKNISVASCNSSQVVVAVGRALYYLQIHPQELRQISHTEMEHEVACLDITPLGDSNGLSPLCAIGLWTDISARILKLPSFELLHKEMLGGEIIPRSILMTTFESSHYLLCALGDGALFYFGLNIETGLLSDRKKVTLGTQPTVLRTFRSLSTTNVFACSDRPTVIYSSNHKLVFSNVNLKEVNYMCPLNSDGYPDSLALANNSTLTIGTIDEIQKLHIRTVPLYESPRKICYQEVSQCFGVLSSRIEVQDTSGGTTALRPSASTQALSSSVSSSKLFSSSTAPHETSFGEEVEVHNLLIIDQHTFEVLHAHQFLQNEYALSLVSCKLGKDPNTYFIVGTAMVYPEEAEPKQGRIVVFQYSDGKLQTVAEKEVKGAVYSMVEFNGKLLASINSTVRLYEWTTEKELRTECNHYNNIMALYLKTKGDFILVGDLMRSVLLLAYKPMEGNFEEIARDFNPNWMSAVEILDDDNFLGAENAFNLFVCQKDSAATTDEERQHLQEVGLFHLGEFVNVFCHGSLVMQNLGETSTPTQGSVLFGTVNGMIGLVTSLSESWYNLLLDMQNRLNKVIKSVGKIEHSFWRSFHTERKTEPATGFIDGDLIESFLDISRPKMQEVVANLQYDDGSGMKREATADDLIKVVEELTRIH

[31] = test system: MV4-11; assay: Antiproliferative activity at human MV4-11 cells assessed as reduction in cell viability at upto 100 uM measured after 72 hrs by Alamar blue dye based analysis; assay type: functional; summary of the method: as §3
[32] = target: Protein cereblon/Bromodomain-containing protein 4 (Homo sapiens) (UniProt O60885+Q96SW2); assay: Protac activity at CRBN/BRD4 in human MV4-11 cells assessed as degradation of BRD4 at 0.01 to 1 uM incubated for 24 hrs; assay type: cell-based; conditions: dose 0.01-1 µM
Protein cereblon/Bromodomain-containing protein 4 (Homo sapiens), sequence (Q96SW2 whole entry, looked up, other chains not shown): as the sequence (Q96SW2 whole entry, looked up) above

Structure (SMILES): Cc1c(C#CCNC(=O)OC(C)(C)C)cccc1N1CCC(=O)NC1=O
- remaining at 0.5 h [1]: 87%
- remaining at 4 h [2]: 97%
- remaining at 24 h, 100 µM [3]: 93%
- Activity [4]: inactive
- Activity [5]: inactive
- Activity [6]: inactive
- remaining at 24 h, 100 µM [7]: > 99%
- remaining at 24 h, 100 µM [8]: > 99%

Structure (SMILES): Nc1cccc2c1CN(C1CCC(=O)NC1=O)C2=O (stereo not given) [LENALIDOMIDE]
- remaining at 2 h, 100 µM [9]: 20%
- remaining at 0.5 h [1]: 89%
- remaining at 4 h [2]: 62%
- remaining at 24 h, 100 µM [7]: 39%
- remaining at 24 h, 100 µM [8]: > 99%

Structure (SMILES): Cc1sc2c(c1C)C(c1ccc(Cl)cc1)=N[C@@H](CC(=O)NC1CCN(C(=O)COc3cccc(N4CCC(=O)NC4=O)c3C)CC1)c1nnc(C)n1-2
- Activity [10]: 43.6%
- Activity [11]: Active
- Activity [12]: 0.32%
- Activity [13]: 16.9%
- Activity [14]: 5.77%
- Activity [15]: Active
- Activity [16]: 0.49%
- Activity [17]: 9.13%
- Activity [18]: 48.7%
- Activity [19]: 42.3%
- viability at 0.01 µM [20]: 77.2%
- viability at 0.1 µM [21]: 17.1%
- IC50 [22]: 1.1 nM
- Activity [23]: 1.13%
- Activity [24]: 88.7%
- Activity [25]: Active
- Activity [26]: 39.4%
- viability at 10 µM [27]: 3.88%
- viability at 1 µM [28]: 7.3%
- Activity [29]: 13.4%

Structure (SMILES): Cc1c(OCC(=O)N2CCCCC2)cccc1N1CCC(=O)NC1=O
- remaining at 0.5 h [1]: 85%
- remaining at 4 h [2]: 81%
- remaining at 24 h, 100 µM [3]: 95%
- Activity [4]: inactive
- Activity [5]: inactive
- Activity [6]: inactive
- remaining at 24 h, 100 µM [7]: > 99%
- Kd [30]: 1100 nM
- Activity [31]: inactive
- remaining at 24 h, 100 µM [8]: > 99%

Structure (SMILES): CCNC(=O)COc1cccc(N2CCC(=O)NC2=O)c1C
- remaining at 0.5 h [1]: 100%
- remaining at 4 h [2]: 88%
- remaining at 24 h, 100 µM [3]: 95%
- Activity [4]: inactive
- Activity [5]: inactive
- Activity [6]: inactive
- remaining at 24 h, 100 µM [7]: > 99%
- Kd [30]: 2140 nM
- remaining at 24 h, 100 µM [8]: > 99%

Structure (SMILES): Cc1ccccc1N1CCC(=O)NC1=O
- Kd [30]: 1240 nM

Structure (SMILES): CC(C)(C)OC(=O)NCC#Cc1cccc(N2CCC(=O)NC2=O)c1
- Kd [30]: 530 nM

Structure (SMILES): Cc1sc2c(c1C)C(c1ccc(Cl)cc1)=N[C@@H](CC(=O)NC1CCN(C(=O)COc3cccc(N4CCC(=O)N(C)C4=O)c3C)CC1)c1nnc(C)n1-2
- Activity [32]: inactive

Structure (SMILES): Cc1c(OCC(=O)OC(C)(C)C)cccc1N1CCC(=O)NC1=O
- Kd [30]: 1200 nM

Structure (SMILES): CC(=O)NCCC#Cc1cccc(N2CCC(=O)NC2=O)c1C
- remaining at 0.5 h [1]: 90%
- remaining at 4 h [2]: 102%
- remaining at 24 h, 100 µM [3]: 90%
- Activity [4]: inactive
- Activity [5]: inactive
- Activity [6]: inactive
- remaining at 24 h, 100 µM [7]: > 99%
- Kd [30]: 630 nM
- remaining at 24 h, 100 µM [8]: > 99%
